This test concerns the target T1, Nucleotide-binding oligomerization domain-containing protein 1 (Homo sapiens, UniProt Q9Y239).
T1 sequence (Q9Y239 whole entry): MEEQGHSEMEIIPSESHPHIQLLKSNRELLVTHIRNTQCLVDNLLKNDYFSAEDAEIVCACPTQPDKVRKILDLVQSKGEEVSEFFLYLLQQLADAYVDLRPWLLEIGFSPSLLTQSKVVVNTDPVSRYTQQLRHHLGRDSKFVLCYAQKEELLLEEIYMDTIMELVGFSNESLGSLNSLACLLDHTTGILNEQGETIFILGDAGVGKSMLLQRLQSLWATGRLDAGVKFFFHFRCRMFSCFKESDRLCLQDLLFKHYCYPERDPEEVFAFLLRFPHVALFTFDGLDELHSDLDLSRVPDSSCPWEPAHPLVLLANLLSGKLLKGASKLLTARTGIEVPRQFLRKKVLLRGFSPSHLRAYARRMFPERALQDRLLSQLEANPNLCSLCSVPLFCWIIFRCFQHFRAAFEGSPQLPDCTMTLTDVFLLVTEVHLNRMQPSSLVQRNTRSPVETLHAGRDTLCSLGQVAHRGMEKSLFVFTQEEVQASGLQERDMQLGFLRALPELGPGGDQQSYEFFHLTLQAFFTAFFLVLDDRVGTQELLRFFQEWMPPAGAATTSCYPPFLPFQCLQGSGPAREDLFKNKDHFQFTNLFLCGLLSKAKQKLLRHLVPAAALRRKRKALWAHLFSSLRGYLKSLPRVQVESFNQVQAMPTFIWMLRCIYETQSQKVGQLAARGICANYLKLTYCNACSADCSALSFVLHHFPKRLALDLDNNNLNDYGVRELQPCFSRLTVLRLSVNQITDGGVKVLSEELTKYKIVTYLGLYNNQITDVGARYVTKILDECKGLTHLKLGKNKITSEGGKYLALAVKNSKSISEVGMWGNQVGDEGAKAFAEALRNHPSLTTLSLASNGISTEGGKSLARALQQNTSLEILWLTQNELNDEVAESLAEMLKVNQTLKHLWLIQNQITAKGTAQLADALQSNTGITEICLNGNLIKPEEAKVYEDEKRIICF
As to the kind of experiment: Agonist activity at human NOD-1 expressed in human HEK293 cells assessed as NF-kappaB induction by spectrophotometric analysis. It is filed as functional, cell-based. In outline: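 HEK-Blue cells (HEK293 stably transfected with human Nod1 and an NF-κB/AP-1-inducible secreted alkaline phosphatase reporter) were kept in selection medium with zeocin and normocin. Cells at ~10^5 cells/mL were grown to confluency and then given graded compound concentrations. Supernatant sAP was read spectrophotometrically at 620 nm with an alkaline phosphatase-specific chromogen.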

SMILES strings stand for the structures.

Usually EC50 stands for the concentration needed to bring the measured effect to its halfway point. On to `CCCCCCCCCCCC(=O)N[C@H](CCC(=O)NC1CCCCNC1=O)C(=O)O` (stereo partly specified), for which the EC50 came to 1730 pM.

As for `CCCCCCCCCCCC(=O)NCCCC(=O)NC(CCCC(N)C(=O)O)C(=O)O` (stereo unspecified), the EC50 is 504 pM.

`CCCCCCCCCCCOC(=O)[C@@H](CCC(=O)NC(CCCC(N)C(=O)O)C(=O)O)NC(=O)CCCCCCCCCCC` (stereo partly specified): the EC50 worked out at 134 pM.

For `CCCCCCCCN(CCCCCCCC)[C@H](CCC(=O)NC(CCCC(N)C(=O)O)C(=O)O)C(=O)O` (stereo partly specified), the EC50 is 200 pM.

`CCCCCCCCCCCC(=O)N[C@H](CCC(=O)NC(CCCC(N)C(=O)O)C(=O)O)C(=O)OCC` (stereo partly specified): the concentration for a half-maximal effect (EC50) came out at 69 pM.

Turning to `CCCCCCCCCCCC(=O)N[C@H](CCC(=O)NCCCC[C@@H](N)C(=O)O)C(=O)O`, the 50% effective concentration (EC50) is 370 pM.

(Values after ChEMBL document CHEMBL1687899, “Structure-activity relationships in nucleotide oligomerization domain 1 (Nod1) agonistic γ-glutamyldiaminopimelic acid derivatives” (J Med Chem, 2011).)
